{"source": "paper PMC9197538", "about": "(CPT: Pharmacometrics & Systems Pharmacology, 2022)", "key": {"[1]": {"settings": "after single‐dose administration; cited from earlier work"}, "[2]": {"experiment": "Model-based simulations of exposure", "set-up": "species or system human", "settings": "age 18–86 years, race, sex, body weight 37.3–132 kg, mild‐to‐moderate renal impairment, mild‐to‐moderate hepatic impairment"}, "[3]": {"settings": "cited from earlier work"}, "CYP3A": {"system": "CYP3A", "settings": "cited from earlier work"}, "[4]": {"settings": "single oral dose radiolabeled mobocertinib 160 mg; cited from earlier work"}, "[5]": {"system": "EGFRex20ins‐positive mNSCLC", "settings": "160 mg q.d., cited from earlier work"}, "[6]": {"assay_type": "in vivo, human", "in_short": "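Joint semi-mechanistic fit of plasma data for the parent and two active metabolites, from healthy-volunteer single doses (20–160 mg) and patient q.d. dosing. Parent: two compartments, three absorption transit compartments. Metabolites: two and one compartments. An enzyme compartment's production follows Emax/EC50 on the molar sum, assuming equal molar potency. IIV is exponential, log-normal. BLOQ handled by modified M6.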"}, "[7]": {"settings": "low‐fat or high‐fat meal compared with fasting; cited from earlier work"}, "[8]": {"settings": "no reference given; cited from earlier work"}, "[9]": {"settings": "platinum‐pretreated patients with EGFRex20ins‐positive mNSCLC"}, "[10]": {"settings": "final population PK model, untransformed parameter"}}}
{"smiles": "C=CC(=O)Nc1cc(Nc2ncc(C(=O)OC(C)C)c(-c3cn(C)c4ccccc34)n2)c(OC)cc1N(C)CCN(C)C", "note": "[mobocertinib]", "values": [{"measurement": "mean half‐life", "setting": "[1]", "value": 20, "unit": "h"}, {"measurement": "effect of covariates on mobocertinib PK", "setting": "[2]", "value": "No clinically meaningful differences"}, {"measurement": "decrease of molar sum AUC0–∞", "setting": "[3]; co‐administration with strong CYP3A inducer rifampin", "value": 95, "unit": "%"}, {"measurement": "increase of molar sum AUC0–∞ of mobocertinib, AP32960, and AP32914", "setting": "[3]; co‐administration with strong CYP3A inhibitor itraconazole", "value": 527, "unit": "%"}, {"measurement": "CYP3A substrate and inducer status (in vitro)", "setting": "CYP3A", "value": "both substrates and inducers of CYP3A"}, {"measurement": "CYP3A inhibition and induction (in vitro)", "setting": "CYP3A; ref data on file, Takeda Development Center Americas", "value": "inhibitors and inducers of CYP3A"}, {"measurement": "dose recovered in feces", "setting": "[4]", "value": "~ 76%"}, {"measurement": "dose recovered in urine", "setting": "[4]", "value": 4, "unit": "%"}, {"measurement": "percentage of administered dose recovered in feces as this moiety", "setting": "[4]", "value": "~ 6%"}, {"measurement": "percentage of administered dose recovered in urine as this moiety", "setting": "[4]", "value": "~ 1%"}, {"measurement": "median duration of response per IRC", "setting": "[5]", "value": 17.5, "unit": "months"}, {"measurement": "median overall survival", "setting": "[5]", "value": 24.0, "unit": "months"}, {"measurement": "confirmed objective response rate (ORR) per independent review committee (IRC)", "setting": "[5]; [9]", "value": 28, "unit": "%"}, {"measurement": "confirmed objective response rate (ORR) per investigators", "setting": "[5]; [9]", "value": 35, "unit": "%"}, {"measurement": "IIV CL/F", "setting": "[6]; [10]", "value": 49.6, "unit": "%"}, {"measurement": "IIV Ka (interindividual variability)", "setting": "[6]; [10]", "value": 45.7, "unit": "%"}, {"measurement": "IIV Vc/F", "setting": "[6]; [10]", "value": 48.7, "unit": "%"}, {"measurement": "Ka, absorption rate constant", "setting": "[6]; [10]", "value": 2.12, "unit": "h⁻¹"}, {"measurement": "Residual variability, additive error on log scale", "setting": "[6]; [10]", "value": 41.4, "unit": "%"}, {"measurement": "Kenz, rate constant for enzyme synthesis/degradation", "setting": "[6]; final population PK model, enzyme (auto-induction) compartment", "value": 0.00392, "unit": "h⁻¹"}, {"measurement": "Emax, maximal induction effect", "setting": "[6]; final population PK model, enzyme compartment, molar sum of the three moieties", "value": 0.781}, {"measurement": "Vd/F", "setting": "[6]; human, plasma, oral, Vss/F, apparent volume of distribution at steady state, geometric mean (%CV 38%), derived from the final population PK model", "value": 3510, "unit": "L"}, {"measurement": "food effect on molar sum AUC", "setting": "[7]", "value": "no clinically meaningful differences"}, {"measurement": "Biopharmaceutics Classification System class", "setting": "[8]", "value": "Class 1"}, {"measurement": "permeability", "setting": "[8]", "value": "high permeability"}, {"measurement": "solubility", "setting": "[8]", "value": "highly soluble"}]}
